# Activity calls are given as the source filed them. No cut-off for these calls is given here.
# Columns and labels:
# [1] = Half life in rat at 10 mg/kg, iv; type: ADME, organism-based; settings: in vivo
# [2] = AUC (0 to t) in rat at 10 mg/kg, iv; type: ADME, organism-based; settings: in vivo
# [3] = Total clearance in rat at 10 mg/kg, iv; type: ADME, organism-based; settings: in vivo
# [4] = Cmax in rat at 20 mg/kg, po; type: ADME, organism-based; design: dose 20 mg/kg, route oral; settings: in vivo
# Mus musculus [5] = test: Anti-inflammatory activity in poly(I:C)-induced airway inflammation C57BL/6 mouse model assessed as reduction in neutrophils recruitment into bronchoalveolar lavage fluid at 10 mg/kg, ip administered 1 day prior to poly(I:C) stimulation and redosed on day 2 followed by poly(I:C) stimulation by trypan blue staining-based hemocytometric analysis; type: functional, organism-based
# Mus musculus [6] = test: Anti-inflammatory activity in poly(I:C)-induced airway inflammation C57BL/6 mouse model assessed as reduction in mKC expression in lung at 10 mg/kg, ip administered 1 day prior to poly(I:C) stimulation and redosed on day 2 followed by poly(I:C) stimulation; type: functional, organism-based
# Summary of the method: (§1)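 Male C57BL/6J mice, 12 weeks old, were given 10 mg/kg i.p. one day before stimulation. The next day they got a second dose, immediately followed by intranasal poly(I:C) (300 μg in 50 μL PBS) or PBS alone. Compound was taken up in DMSO and diluted in 10% hydroxypropyl β-cyclodextrin in PBS. Mice were euthanized one day later and lung tissue was collected for cytokine expression.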
# Mus musculus [7] = test: Anti-inflammatory activity in poly(I:C)-induced airway inflammation C57BL/6 mouse model assessed as reduction in mISG54 expression in lung at 10 mg/kg, ip administered 1 day prior to poly(I:C) stimulation and redosed on day 2 followed by poly(I:C) stimulation; type: functional, organism-based; summary of the method: as §1
# Mus musculus [8] = test: Anti-inflammatory activity in poly(I:C)-induced airway inflammation C57BL/6 mouse model assessed as reduction in mIL6 expression in lung at 10 mg/kg, ip administered 1 day prior to poly(I:C) stimulation and redosed on day 2 followed by poly(I:C) stimulation; type: functional, organism-based; summary of the method: as §1
# Mus musculus [9] = test: Toxicity in mouse assessed as effect on body weight at 1 to 50 mg/kg, ip dosed daily for 1 month; type: organism-based; settings: in vivo
# Mus musculus [10] = test: Toxicity in mouse assessed as effect on RBC levels at 1 to 50 mg/kg, ip dosed daily for 1 month; type: organism-based; settings: in vivo
# Mus musculus [11] = test: Toxicity in mouse assessed as effect on nuetrophils level at 1 to 50 mg/kg, ip dosed daily for 1 month; type: organism-based; settings: in vivo
# Mus musculus [12] = test: Hepatotoxicity in mouse assessed as effect on globulin level at 1 to 50 mg/kg, ip dosed daily for 1 month; type: toxicity, organism-based; settings: in vivo
# Summary of the method: (§2)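 Groups of n = 5 mice were dosed daily at 1-50 mg/kg for one month. Liver function markers (albumin, globulin, ALK, ALT) were measured alongside body weight, blood counts and renal markers.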
# Mus musculus [13] = test: Hepatotoxicity in mouse assessed as effect on ALKP level at 1 to 50 mg/kg, ip dosed daily for 1 month; type: toxicity, organism-based; settings: in vivo; summary of the method: as §2
# Mus musculus [14] = test: Renal toxicity in mouse assessed as effect on BUN level at 1 to 50 mg/kg, ip dosed daily for 1 month; type: organism-based; settings: in vivo
# [15] = biological target: Adenosine receptor A2a (Homo sapiens) (UniProt P29274); test: Displacement of [3H]-CGS 21680 from human recombinant adenosine A2A receptor at 10 uM after 120 mins by scintillation counting analysis relative to control
# [16] = biological target: Alpha-2A adrenergic receptor (Homo sapiens) (UniProt P08913); test: Binding affinity to adrenergic alpha2A receptor (unknown origin) at 10 uM by agonist radioligand assay relative to control
# [17] = biological target: B2 bradykinin receptor (Homo sapiens) (UniProt P30411); test: Displacement of [3H]bradykinin from human recombinant B2 receptor at 10 uM after 60 mins by scintillation counting analysis relative to control
# Rattus norvegicus = species: Rattus norvegicus; test: Displacement of [3H]flunitrazepam from rat brain central BZD at 10 uM after 60 mins by radioligand binding assay relative to control
# [18] = biological target: Cholecystokinin receptor type A (Homo sapiens) (UniProt P32238); test: Displacement of [125I]CCK-8s from human recombinant CCK1 receptor at 10 uM after 60 mins by scintillation counting analysis relative to control
# [19] = biological target: Histamine H1 receptor (Homo sapiens) (UniProt P35367); test: Displacement of [3H]pyrilamine from human recombinant histamine H1 receptor at 10 uM after 60 mins by scintillation counting analysis relative to control
# [20] = biological target: Muscarinic acetylcholine receptor M1 (Homo sapiens) (UniProt P11229); test: Displacement of [125I]pirenzepine from human recombinant M1 receptor at 10 uM after 60 mins by scintillation counting analysis relative to control
# [21] = biological target: Muscarinic acetylcholine receptor M3 (Homo sapiens) (UniProt P20309); test: Displacement of [3H]4-DAMP from human recombinant M3 receptor at 10 uM after 60 mins by scintillation counting analysis relative to control
# [22] = biological target: Neuronal acetylcholine receptor; alpha4/beta2 (Homo sapiens) (UniProt P17787+P43681); test: Binding affinity to neuronal alpha4beta2 (unknown origin) at 10 uM by antgonist radioligand assay relative to control; type: protein-complex assay
# [23] = biological target: 5-hydroxytryptamine receptor 1A (Homo sapiens) (UniProt P08908); test: Displacement of [3H]8-OH-DPAT from recombinant human 5-HT1A receptor at 10 uM after 60 mins by scintillation counting analysis relative to control
# [24] = biological target: Glucocorticoid receptor (Homo sapiens) (UniProt P04150); test: Displacement of [3H]dexamethasone from human GR at 10 uM after 360 mins by scintillation counting analysis relative to control
# [25] = biological target: Vasopressin V1a receptor (Homo sapiens) (UniProt P37288); test: Displacement of [3H]AVP from human recombinant V1a receptor at 10 uM after 60 mins by scintillation counting analysis relative to control
# [26] = biological target: Cav1.2 (L-type calcium channel) (Rattus norvegicus, UniProt P22002); test: Displacement of [3H]nitrendipine from rat Cav1.2 (L-type) at 10 uM after 90 mins by scintillation counting analysis relative to control; settings: probe [3H]nitrendipine, read-out: Activity
# hERG (KCNH2) = hERG (KCNH2) (Homo sapiens, UniProt Q12809); test: Displacement of [3H]Dofetilide from human ERG at 10 uM after 60 mins by scintillation counting analysis relative to control; settings: probe [3H]Dofetilide, read-out: Activity
# [27] = biological target: Sodium-dependent serotonin transporter (Homo sapiens) (UniProt P31645); test: Binding affinity to human serotonin transporter at 10 uM by antagonist radioligand assay relative to control; design: scale not given: the % may be the effect or the level left
# [28] = biological target: Prostaglandin G/H synthase 1 (Homo sapiens) (UniProt P23219); test: Inhibition of human recombinant COX1 using arachidonic acid as substrate after 3 mins by fluorimetric analysis; design: scale not given: the % may be the effect or the level left
# [29] = biological target: Inhibitor of nuclear factor kappa-B kinase subunit alpha (Homo sapiens) (UniProt O15111); test: Inhibition of human recombinant IKKalpha using Ulight-IkappaB-alpha as substrate after 30 mins relative to control; design: scale not given: the % may be the effect or the level left
# [30] = biological target: Inhibitor of nuclear factor kappa-B kinase subunit epsilon (Homo sapiens) (UniProt Q14164); test: Inhibition of human recombinant IKKepsilon using Ulight-FLGFTYVAP as substrate after 90 mins relative to control; design: scale not given: the % may be the effect or the level left
# Mus musculus [31] = test: Hepatotoxicity in mouse at 1 to 50 mg/kg, ip dosed daily for 1 month by histological analysis; type: toxicity, organism-based; settings: in vivo
# Mus musculus [32] = test: Renal toxicity in mouse at 1 to 50 mg/kg, ip dosed daily for 1 month by histological analysis; type: organism-based; settings: in vivo
# Chain of hERG (KCNH2) (Q12809 whole entry): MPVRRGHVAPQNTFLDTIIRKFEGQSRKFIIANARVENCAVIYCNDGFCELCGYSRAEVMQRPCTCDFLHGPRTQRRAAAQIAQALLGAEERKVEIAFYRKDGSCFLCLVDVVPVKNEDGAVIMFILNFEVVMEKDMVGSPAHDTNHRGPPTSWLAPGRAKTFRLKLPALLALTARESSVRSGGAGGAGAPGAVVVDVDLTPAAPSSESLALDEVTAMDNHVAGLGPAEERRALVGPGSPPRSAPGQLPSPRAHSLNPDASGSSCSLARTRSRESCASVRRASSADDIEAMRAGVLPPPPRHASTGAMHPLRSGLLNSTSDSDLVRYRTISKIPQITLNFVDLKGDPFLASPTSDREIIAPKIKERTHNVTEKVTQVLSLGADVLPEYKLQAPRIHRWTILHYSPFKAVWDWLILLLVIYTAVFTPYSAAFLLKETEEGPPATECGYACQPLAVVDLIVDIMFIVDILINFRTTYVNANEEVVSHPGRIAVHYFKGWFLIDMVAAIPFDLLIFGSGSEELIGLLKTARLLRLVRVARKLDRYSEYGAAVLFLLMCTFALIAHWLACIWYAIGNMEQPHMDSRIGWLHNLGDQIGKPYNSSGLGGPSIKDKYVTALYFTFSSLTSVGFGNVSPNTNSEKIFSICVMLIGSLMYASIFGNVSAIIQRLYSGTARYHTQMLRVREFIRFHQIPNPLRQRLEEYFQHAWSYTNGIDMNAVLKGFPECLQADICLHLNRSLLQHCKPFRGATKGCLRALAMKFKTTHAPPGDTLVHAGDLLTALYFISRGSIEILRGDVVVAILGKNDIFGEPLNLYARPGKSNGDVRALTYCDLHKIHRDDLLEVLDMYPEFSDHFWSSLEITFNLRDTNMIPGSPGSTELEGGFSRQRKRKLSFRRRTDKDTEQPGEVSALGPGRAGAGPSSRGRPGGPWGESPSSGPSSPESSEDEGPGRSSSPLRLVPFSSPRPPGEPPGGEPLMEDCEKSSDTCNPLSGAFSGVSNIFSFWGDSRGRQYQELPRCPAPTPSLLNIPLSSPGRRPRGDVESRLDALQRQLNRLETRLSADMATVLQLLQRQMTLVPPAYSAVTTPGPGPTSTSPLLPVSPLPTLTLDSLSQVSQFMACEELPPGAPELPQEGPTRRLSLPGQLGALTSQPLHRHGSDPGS
# Chain of Adenosine receptor A2a (Homo sapiens) (P29274 whole entry): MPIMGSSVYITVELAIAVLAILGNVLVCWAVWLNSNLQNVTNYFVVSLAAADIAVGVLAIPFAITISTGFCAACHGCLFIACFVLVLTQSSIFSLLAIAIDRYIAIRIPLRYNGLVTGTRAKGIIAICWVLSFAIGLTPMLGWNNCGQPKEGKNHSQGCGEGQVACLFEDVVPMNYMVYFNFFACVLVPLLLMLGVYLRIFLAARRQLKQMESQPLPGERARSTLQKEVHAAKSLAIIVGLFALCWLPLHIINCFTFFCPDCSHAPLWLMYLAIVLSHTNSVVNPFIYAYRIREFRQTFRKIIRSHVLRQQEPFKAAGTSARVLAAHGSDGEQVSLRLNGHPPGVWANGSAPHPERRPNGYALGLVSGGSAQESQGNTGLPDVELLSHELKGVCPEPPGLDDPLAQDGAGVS
# Chain of Inhibitor of nuclear factor kappa-B kinase subunit epsilon (Homo sapiens) (Q14164 whole entry): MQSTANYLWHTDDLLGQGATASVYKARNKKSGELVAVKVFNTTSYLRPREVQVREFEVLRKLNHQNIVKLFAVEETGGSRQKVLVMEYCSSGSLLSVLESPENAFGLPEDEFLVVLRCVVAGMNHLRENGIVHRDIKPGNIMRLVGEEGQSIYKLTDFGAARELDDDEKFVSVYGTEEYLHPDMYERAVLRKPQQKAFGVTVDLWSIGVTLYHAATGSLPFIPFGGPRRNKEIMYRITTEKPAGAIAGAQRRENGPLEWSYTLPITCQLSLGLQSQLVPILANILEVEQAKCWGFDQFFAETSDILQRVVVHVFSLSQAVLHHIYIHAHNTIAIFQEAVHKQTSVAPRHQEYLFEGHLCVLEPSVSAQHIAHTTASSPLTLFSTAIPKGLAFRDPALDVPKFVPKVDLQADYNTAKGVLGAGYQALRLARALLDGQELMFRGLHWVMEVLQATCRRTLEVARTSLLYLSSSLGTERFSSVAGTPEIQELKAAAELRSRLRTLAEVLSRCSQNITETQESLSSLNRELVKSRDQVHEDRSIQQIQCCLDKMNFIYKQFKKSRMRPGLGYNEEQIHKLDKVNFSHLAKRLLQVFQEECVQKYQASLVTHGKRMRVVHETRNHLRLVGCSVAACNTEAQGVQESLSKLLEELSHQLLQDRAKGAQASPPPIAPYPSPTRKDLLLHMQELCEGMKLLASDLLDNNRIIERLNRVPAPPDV
# Chain of Muscarinic acetylcholine receptor M1 (Homo sapiens) (P11229 whole entry): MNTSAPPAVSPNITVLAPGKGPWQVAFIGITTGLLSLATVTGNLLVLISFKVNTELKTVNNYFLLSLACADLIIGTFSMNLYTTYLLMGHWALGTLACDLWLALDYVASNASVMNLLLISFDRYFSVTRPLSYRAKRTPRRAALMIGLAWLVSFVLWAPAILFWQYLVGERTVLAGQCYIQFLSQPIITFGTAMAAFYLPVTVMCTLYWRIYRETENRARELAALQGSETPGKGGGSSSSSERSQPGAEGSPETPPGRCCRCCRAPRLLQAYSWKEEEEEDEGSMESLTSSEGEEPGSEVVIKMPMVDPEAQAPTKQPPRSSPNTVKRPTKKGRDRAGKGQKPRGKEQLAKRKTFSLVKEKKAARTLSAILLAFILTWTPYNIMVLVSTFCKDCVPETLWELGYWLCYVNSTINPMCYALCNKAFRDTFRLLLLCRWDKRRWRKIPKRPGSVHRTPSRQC
# Chain of Alpha-2A adrenergic receptor (Homo sapiens) (P08913 whole entry): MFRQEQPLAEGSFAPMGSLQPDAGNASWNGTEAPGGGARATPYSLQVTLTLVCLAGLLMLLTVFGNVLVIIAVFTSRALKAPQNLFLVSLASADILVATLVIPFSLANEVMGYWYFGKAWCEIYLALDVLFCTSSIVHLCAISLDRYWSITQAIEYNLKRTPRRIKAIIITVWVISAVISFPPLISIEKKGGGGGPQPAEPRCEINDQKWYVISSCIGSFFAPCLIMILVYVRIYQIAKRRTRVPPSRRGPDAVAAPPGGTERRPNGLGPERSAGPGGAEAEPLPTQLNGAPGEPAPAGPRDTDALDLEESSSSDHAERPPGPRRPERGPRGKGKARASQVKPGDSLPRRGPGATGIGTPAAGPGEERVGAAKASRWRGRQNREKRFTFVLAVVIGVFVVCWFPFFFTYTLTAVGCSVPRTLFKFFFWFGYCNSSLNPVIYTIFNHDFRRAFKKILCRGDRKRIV
# Chain of Vasopressin V1a receptor (Homo sapiens) (P37288 whole entry, looked up): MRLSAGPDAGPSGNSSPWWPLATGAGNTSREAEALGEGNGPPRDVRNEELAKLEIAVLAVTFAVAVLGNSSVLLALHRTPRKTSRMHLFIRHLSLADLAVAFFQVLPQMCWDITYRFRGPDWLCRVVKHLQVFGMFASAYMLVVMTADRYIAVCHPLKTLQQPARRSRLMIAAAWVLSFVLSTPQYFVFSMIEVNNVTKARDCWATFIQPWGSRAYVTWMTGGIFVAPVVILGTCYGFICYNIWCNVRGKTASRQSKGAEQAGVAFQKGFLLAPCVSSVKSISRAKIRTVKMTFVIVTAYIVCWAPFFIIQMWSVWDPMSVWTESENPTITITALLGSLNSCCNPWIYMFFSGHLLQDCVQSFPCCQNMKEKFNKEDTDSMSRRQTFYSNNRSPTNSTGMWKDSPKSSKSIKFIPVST
# Chain of Sodium-dependent serotonin transporter (Homo sapiens) (P31645 whole entry, looked up): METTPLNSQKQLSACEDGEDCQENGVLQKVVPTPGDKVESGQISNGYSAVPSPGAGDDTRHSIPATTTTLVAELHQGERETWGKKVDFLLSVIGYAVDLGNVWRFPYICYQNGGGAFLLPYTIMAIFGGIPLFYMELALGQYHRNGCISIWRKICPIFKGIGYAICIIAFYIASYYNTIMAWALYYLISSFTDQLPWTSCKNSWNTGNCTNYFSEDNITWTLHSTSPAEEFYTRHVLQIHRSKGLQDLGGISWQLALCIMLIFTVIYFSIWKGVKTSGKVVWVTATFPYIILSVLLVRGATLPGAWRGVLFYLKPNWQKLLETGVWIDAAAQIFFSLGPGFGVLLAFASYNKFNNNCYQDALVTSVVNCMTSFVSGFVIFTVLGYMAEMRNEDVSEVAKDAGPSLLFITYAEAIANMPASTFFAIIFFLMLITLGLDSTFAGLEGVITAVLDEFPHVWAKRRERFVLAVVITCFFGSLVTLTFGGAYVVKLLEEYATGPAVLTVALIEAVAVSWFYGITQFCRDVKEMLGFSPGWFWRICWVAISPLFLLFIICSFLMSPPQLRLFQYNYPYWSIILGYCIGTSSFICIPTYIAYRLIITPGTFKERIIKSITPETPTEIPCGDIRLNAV
# Chain of Muscarinic acetylcholine receptor M3 (Homo sapiens) (P20309 whole entry, looked up): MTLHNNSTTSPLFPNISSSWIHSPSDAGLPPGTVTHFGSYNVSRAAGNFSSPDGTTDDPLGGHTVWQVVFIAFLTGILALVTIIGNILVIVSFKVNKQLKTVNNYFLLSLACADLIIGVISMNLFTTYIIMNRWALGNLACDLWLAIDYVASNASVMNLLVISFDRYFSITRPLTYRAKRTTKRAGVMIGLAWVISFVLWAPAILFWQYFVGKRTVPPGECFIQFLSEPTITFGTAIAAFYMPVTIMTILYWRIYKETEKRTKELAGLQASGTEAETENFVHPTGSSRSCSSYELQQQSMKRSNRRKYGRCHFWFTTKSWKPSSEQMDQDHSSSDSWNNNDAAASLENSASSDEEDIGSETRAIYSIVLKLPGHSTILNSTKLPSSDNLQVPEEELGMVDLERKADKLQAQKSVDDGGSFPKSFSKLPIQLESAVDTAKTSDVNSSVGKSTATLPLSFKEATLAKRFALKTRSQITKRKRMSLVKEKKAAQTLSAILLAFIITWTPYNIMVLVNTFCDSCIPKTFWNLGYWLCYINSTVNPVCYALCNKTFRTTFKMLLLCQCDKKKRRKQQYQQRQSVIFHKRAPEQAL
compound,measurement,setting,value
Cc1cc(/N=N/c2ccc(S(=O)(=O)NC3CCCC3)cc2)c(N)cc1O,half-life,[1],49.8 min
same,AUC(0-t),[2],11400 ng·h/mL
same,clearance,[3],14.7 mL/min/kg
same,Cmax,[4],36 ng/mL
same,Activity,Mus musculus [5],Active
same,Activity,Mus musculus [6],Active
same,Activity,Mus musculus [7],Active
same,Activity,Mus musculus [8],Active
same,Activity,Mus musculus [9],Non-Toxic
same,Activity,Mus musculus [10],Non-Toxic
same,Activity,Mus musculus [11],Non-Toxic
same,Activity,Mus musculus [12],Non-Toxic
same,Activity,Mus musculus [13],Non-Toxic
same,Activity,Mus musculus [14],Non-Toxic
same,Activity,[15],38.1%
same,Activity,[16],3%
same,Activity,[17],-2.4%
same,Activity,Rattus norvegicus,8.3%
same,Activity,[18],17.4%
same,Activity,[19],7.1%
same,Activity,[20],-1.5%
same,Activity,[21],4.8%
same,Activity,[22],-2.9%
same,Activity,[23],-0.1%
same,Activity,[24],15%
same,Activity,[25],32.4%
same,"inhibition at […], 10 µM",[26],42%
same,"inhibition at 1 h, 10 µM",hERG (KCNH2),23.6%
same,Activity,[27],15%
same,Activity,[28],28.2 to 41.6%
same,Activity,[29],-14.2%
same,Activity,[30],-26.2%
same,Activity,Mus musculus [31],Non-Toxic
same,Activity,Mus musculus [32],Non-Toxic

# Source: ChEMBL document CHEMBL4152207, “Discovery of potent and selective BRD4 inhibitors capable of blocking TLR3-induced acute airway inflammation” (Eur J Med Chem, 2018)
